Consider eight molecules from ChEMBL document CHEMBL3400039, “Design, synthesis and in vitro cell-based evaluation of the anti-cancer activities of hispolon analogs” (Bioorg Med Chem, 2015).

Each structure is given as a SMILES string. Active and inactive are the calls of the source. The calls are words filed in the database; no cut-off is given here.

Assay [1] concerns DU-145. The experiment in a line: Cytotoxicity against human DU145 cells after 72 hrs by MTT assay. The format is functional, cell-based. The settings on record: for IC50: DU-145, 72 h. In outline: (§1)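 Cells kept as adherent monolayers in DMEM with 10% FBS, 37°C, 5% CO2. Trypsin-harvested, seeded at 5 × 10^3 cells/well, then exposed to compound at 0.1 to 100 µM for 72 h. MTT (4 mg/ml) added for 4 h, formazan dissolved in DMSO, absorbance read at 570 nm. At least three experiments, each in triplicate; mean±SD.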
Background: Tetrazolium assays rely on reduction of a dye to a coloured formazan, in cell work by metabolically active cells.

Assay [2] is described as follows: (§2) Cytotoxicity against human S1 cells after 72 hrs by MTT assay. The format is functional, cell-based. The settings on record: S1, 72 h. In outline:
as §1

Assay [3] can be described thus: (§3) Cytotoxicity against human HCT116 cells after 72 hrs by MTT assay. The format is functional, cell-based. The settings on record: HCT-116, 72 h. In outline:
as §1

A short description of assay [4]: (§4) Cytotoxicity against human PC3 cells after 72 hrs by MTT assay. The format is functional, cell-based. The settings on record: PC-3, 72 h. In outline:
as §1

Assay [5] deals with MCF7. The experiment in a line: Cytotoxicity against human MCF7 cells after 72 hrs by MTT assay. The settings on record: for IC50: MCF7, 72 h. The format is functional, cell-based. In outline: as §1
Assay [6] in a line: Cytotoxicity against mouse NIH/3T3 cells after 72 hrs by MTT assay. The format is cell-based. The settings on record: NIH3T3, 72 h. In outline:
as §1

The test system of assay [7] is HEK293. Kind of assay: Cytotoxicity against HEK293 cells expressing ABCB1 after 72 hrs by MTT assay. The settings on record: Homo sapiens, HEK293, 72 h. The format is functional, cell-based. In outline:
as §1

Assay [8] concerns MDCK. The experiment in a line: Cytotoxicity against MDCK cells after 72 hrs by MTT assay. The format is cell-based. The settings on record: Canis lupus familiaris. In outline: as §1
In assay [9] the test system is HEK293. The experiment in a line: Cytotoxicity against HEK293 cells expressing pcDNA3.1 after 72 hrs by MTT assay. The format is cell-based. The settings on record: Homo sapiens, HEK293, 72 h. In outline: as §1
Assay [10] has as its system HEK293. The experiment in a line: Resistance index, ratio of IC50 for HEK293 cells expressing ABCB1 to IC50 for HEK293 cells expressing pcDNA3.1. On the set-up: species or system Homo sapiens. In outline: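 Fold resistance is the IC50 in P-glycoprotein-overexpressing HEK293/ABCB1 cells divided by the IC50 in empty-vector HEK293/pcDNA3.1 cells. IC50s from the 72 h MTT assay; paclitaxel was the positive-control ABCB1 substrate.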

For assay [11], the system named is PC-3. Kind of assay: Induction of morphological changes in human PC3 cells up to 100 uM after 68 hrs by inverted microscopy. The format is functional, cell-based. In outline: (§5)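 Cells grown in DMEM/10% FBS and treated in triplicate for 68 h. Photographed with an inverted microscope at 20X alongside untreated wells. Images scored double-blind for cell size, shape, number and debris.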

Assay [12] concerns MDA-MB-231. The experiment in a line: Cytotoxicity against human MDA-MB-231 cells after 72 hrs by MTT assay. The settings on record: for IC50: MDA-MB-231, 72 h. The format is functional, cell-based. In outline: as §1
Assay [13] relates to HCT-116. Kind of assay: Induction of morphological changes in human HCT116 cells up to 100 uM after 68 hrs by inverted microscopy. The format is functional, cell-based. In outline:
as §5

The subject of assay [14] is HEK293. Kind of assay: Ratio of IC50 for HEK293 cells expressing pcDNA3.1 to IC50 for human S1 cells. In outline: (§6)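 Selectivity ratio of the IC50 in empty-vector HEK293/pcDNA3.1 cells to the IC50 in each cancer line. IC50s from the 72 h MTT assay (0.1–100 µM, Bliss method, ≥3 experiments in triplicate).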
The subject of assay [15] is HCT-116. Kind of assay: Reduction in mitochondrial membrane potential in human HCT116 cells after 4 hrs by Mitotracker red staining based flow cytometry (reference value: 27.56%). The format is functional, cell-based. In outline:
(§7)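 HCT-116 cells in 6-well plates, exposed in complete medium with or without compound (0.5 or 5 µM) for 4 h. Harvested and stained with MitoTracker Red for 30 min at 37°C, washed in PBS, then given Alexa Fluor 488 annexin V in annexin-binding buffer for 15 min. Flow cytometry with emission read at 530 and 585 nm; quadrant analysis against untreated control.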
In general terms: A flow cytometer gives signals particle by particle.

The subject of assay [16] is HCT-116. Kind of assay: Induction of apoptosis in human HCT116 cells at 0.5 uM after 4 hrs by Alexa fluor 488 annexin V staining based flow cytometry (reference value: 5.58%). The format is functional. In outline: as §7
Assay [17] relates to HCT-116. The experiment in a line: Reduction in mitochondrial membrane potential in human HCT116 cells at 5 uM after 4 hrs by Mitotracker red staining based flow cytometry (reference value: 27.56%). The format is functional. On the set-up: scale not given: the % may be the effect or the level left. In outline: as §7
Assay [18] deals with PC-3. The experiment in a line: Induction of morphological changes in human PC3 cells assessed as increase in cell size at 1 uM after 68 hrs by inverted microscopy. The format is functional, cell-based. In outline:
as §5

The subject of assay [19] is HCT-116. The experiment in a line: Potency index, ratio of IC50 for hispolon to IC50 for compound for human HCT116 cells after 72 hrs by MTT assay. The format is functional. In outline:
(§8)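 Ratio of the hispolon IC50 to the analog IC50 in the same cancer line. Both IC50s come from the 72 h MTT assay (0.1–100 µM), with survival curves fitted by the Bliss method.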

Assay [20] deals with HEK293. The experiment in a line: Ratio of IC50 for HEK293 cells expressing pcDNA3.1 to IC50 for human PC3 cells. In outline: as §6
The test system of assay [21] is HCT-116. The experiment in a line: Reduction in mitochondrial membrane potential in human HCT116 cells at 0.5 uM after 4 hrs by Mitotracker red staining based flow cytometry (reference value: 27.56%). The format is functional. On the set-up: scale not given: the % may be the effect or the level left. In outline: as §7
The subject of assay [22] is PC-3. The experiment in a line: Potency index, ratio of IC50 for hispolon to IC50 for compound for human PC3 cells after 72 hrs by MTT assay. The format is functional. In outline: as §8
In assay [23] the test system is S1. The assay is described as §2. The format is functional, cell-based. In outline:
as §1

The test system of assay [24] is HCT-116. The experiment in a line: Induction of morphological changes in human HCT116 cells assessed as increase in cell size at 1 uM after 68 hrs by inverted microscopy. The format is functional, cell-based. In outline:
as §5

In assay [25] the test system is HCT-116. The description is as §3. The format is functional, cell-based. In outline:
as §1

The test system of assay [26] is PC-3. The assay is described as §4. The format is functional, cell-based. In outline: as §1
Assay [27] deals with DU-145. Kind of assay: Potency index, ratio of IC50 for hispolon to IC50 for compound for human DU145 cells after 72 hrs by MTT assay. The format is functional. In outline:
as §8

The subject of assay [28] is HEK293. The experiment in a line: Ratio of IC50 for HEK293 cells expressing pcDNA3.1 to IC50 for human DU145 cells. In outline: as §6
Assay [29] relates to HCT-116. Kind of assay: Induction of apoptosis in human HCT116 cells at 5 uM after 4 hrs by Alexa fluor 488 annexin V staining based flow cytometry (reference value: 5.58%). The format is functional. In outline: as §7
In assay [30] the test system is HEK293. The experiment in a line: Ratio of IC50 for HEK293 cells expressing pcDNA3.1 to IC50 for human HCT116 cells. In outline:
as §6

A short description of assay [31]: Potency index, ratio of IC50 for hispolon to IC50 for compound for human S1 cells after 72 hrs by MTT assay. The format is functional. In outline:
as §8

Regarding `COc1ccc(/C=C/c2cc(C)no2)cc1OC`, the IC50 (as a rule, the midpoint of a concentration-inhibition curve) is greater than 100 µM in [1]; greater than 100 µM in assay [2]; 87.4 µM in [3]; greater than 100 µM in assay [4]; greater than 100 µM in assay [5]; 93.2 µM in assay [6]. The IC50 was 77.8 µM in assay [7], 44.7 µM in assay [8] and 63.2 µM in assay [9]. For the same molecule, in assay [10], the “Ratio IC50” value turned out to be 1.2.

As to `COc1ccc(/C=C/c2cc(C)no2)cc1`, the IC50 in assay [1] is greater than 100 µM; in assay [2], 76.4 µM; in [3], 22.4 µM; in assay [4], greater than 100 µM; in assay [5], greater than 100 µM; in assay [6] it was greater than 100 µM. Also, the results for the IC50 in assay [7], in [8] and in assay [9] were 66.3 µM, 70.2 µM and 58.3 µM, respectively. The “Ratio IC50” value in [10] is recorded as 1.1.

For `COc1cc(CCC(=O)CC(C)=O)ccc1O`, the outcome in [11] and in [13] was inactive. The IC50 in [12] is greater than 100 µM; in [2] it was 98.2 µM; in assay [3] it was 80.8 µM; in [4], greater than 100 µM; in assay [5], greater than 100 µM; in [7], 92.5 µM. Moreover, the IC50 in [8] stood at 72.5 µM. The “Ratio IC50” value in [10] is reported as 1.

As for `COc1cc(/C=C/C(=O)CC(C)=O)ccc1O`, the “Ratio IC50” value in assay [14] was 9; in assay [19], 3.7; in [20], 2; in assay [22], 2; in [27], 5.5; in [28] it was 3. Also, the Ratio IC50 in [30] is 11; in assay [31] it was 4.7; in assay [10] it was 1.2. Besides, the Activity entry was “Dose-dependent effect” in assay [15]; 2.64% in [16]; 72.74% in assay [17]; 84.88% in [21]; “Dose-dependent effect” in assay [1]; “Dose-dependent effect” in assay [12]. Also, the Activity entry is “Dose-dependent effect” in assay [23]; “Dose-dependent effect” in assay [25]; “Dose-dependent effect” in [26]; “Dose-dependent effect” in [5]; 11.69% in [29]. For the same molecule, the result in assay [18] and in assay [24] was Active. In addition, the IC50 was 5.2 µM in assay [1]; 9.7 µM in assay [12]; 1.8 µM in assay [2]; 1.4 µM in assay [3]; 6.3 µM in assay [4]; 7.4 µM in assay [5]. Also, the IC50 came to 18.9 µM in [7], 13.1 µM in [8] and 15.8 µM in [9].

As for `COc1ccc(/C=C/c2cc(C)n[nH]2)cc1`, the IC50 in [12] was 10.7 µM; in assay [2], 8.4 µM; in assay [3], 9.4 µM; in assay [4], 8.9 µM; in assay [5], 9.7 µM; in assay [6] it was 19.9 µM. The IC50 in assay [7] turned out to be 16.5 µM; in assay [9], 12.9 µM. Also, the “Ratio IC50” value in [10] amounted to 1.3.

Consider `CC(=O)/C=C(O)/C=C/c1ccc(O)c(O)c1` [HISPOLON], for which the IC50 turned out to be 28.6 µM in [1]; 32.2 µM in assay [12]; 8.4 µM in [2]; 5.2 µM in [3]; 12.9 µM in assay [4]; 7.9 µM in assay [5]. For the same molecule, the IC50 in [6] was 51.2 µM; in [7], 9.6 µM; in [8] it was 36.2 µM; in assay [9] it was 7.3 µM. Also, in assay [10], the “Ratio IC50” value came to 1.3.

`Cc1cc(/C=C/c2ccc(O)c(O)c2)on1`: the IC50 in assay [1] was 10.5 µM; in assay [12], 8.9 µM; in [2] it was 7.9 µM; in [3], 5.3 µM; in assay [4], 3.3 µM; in assay [5] it was 6.3 µM. For the same molecule, the IC50 in assay [6] worked out at 26.2 µM; in assay [7], 11.8 µM; in assay [9], 13 µM. The “Ratio IC50” value in assay [10] was 0.9.

Take `COc1ccc(/C=C/C(=O)CC(C)=O)cc1OC`: the IC50 turned out to be 8.2 µM in assay [1]; 43.1 µM in [12]; 9.3 µM in assay [2]; 4.7 µM in assay [3]; 8.9 µM in [4]; 10.6 µM in assay [5]. The IC50 in assay [6] was found to be 18.1 µM; in [7], 10.6 µM; in [8] it was 9.9 µM; in assay [9] it was 8.2 µM. Moreover, the “Ratio IC50” value in [10] was determined as 1.3.
